Screens: PubChem, several laboratories
ABCG2 inh – inhibitors of human ABCG2 transporter, ABCB1 counter-screen | Q9UNQ0 | inhibition, % at 6.6 µM | actives 0.1% (n = 190,000) | IgMXP3 cells, JC-1 efflux, flow cytometry;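 active means inhibition above 80%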
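Test system: IgMXP3 cells (ABCG2) mixed with DDAO far-red-labelled CCRF-Adr cells (ABCB1). Reagent: JC-1 transporter substrate. Compound dosing: single test compound dose, 6.6 µM final. Times: 10 min compound exposure, 25 °C. Detection: flow cytometry of retained JC-1 fluorescence. Read-out basis: efflux inhibition in percent versus controls. Controls: nicardipine and DMSO wells.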
PKD1 kinase inh – blocks activity of human protein kinase D1. PKD1 kinase fluorescence polarization assay. actives 0.056% (n = 200,000). inhibition, % (no concentration beside the values)
Target sequence (Q15139 whole entry, looked up): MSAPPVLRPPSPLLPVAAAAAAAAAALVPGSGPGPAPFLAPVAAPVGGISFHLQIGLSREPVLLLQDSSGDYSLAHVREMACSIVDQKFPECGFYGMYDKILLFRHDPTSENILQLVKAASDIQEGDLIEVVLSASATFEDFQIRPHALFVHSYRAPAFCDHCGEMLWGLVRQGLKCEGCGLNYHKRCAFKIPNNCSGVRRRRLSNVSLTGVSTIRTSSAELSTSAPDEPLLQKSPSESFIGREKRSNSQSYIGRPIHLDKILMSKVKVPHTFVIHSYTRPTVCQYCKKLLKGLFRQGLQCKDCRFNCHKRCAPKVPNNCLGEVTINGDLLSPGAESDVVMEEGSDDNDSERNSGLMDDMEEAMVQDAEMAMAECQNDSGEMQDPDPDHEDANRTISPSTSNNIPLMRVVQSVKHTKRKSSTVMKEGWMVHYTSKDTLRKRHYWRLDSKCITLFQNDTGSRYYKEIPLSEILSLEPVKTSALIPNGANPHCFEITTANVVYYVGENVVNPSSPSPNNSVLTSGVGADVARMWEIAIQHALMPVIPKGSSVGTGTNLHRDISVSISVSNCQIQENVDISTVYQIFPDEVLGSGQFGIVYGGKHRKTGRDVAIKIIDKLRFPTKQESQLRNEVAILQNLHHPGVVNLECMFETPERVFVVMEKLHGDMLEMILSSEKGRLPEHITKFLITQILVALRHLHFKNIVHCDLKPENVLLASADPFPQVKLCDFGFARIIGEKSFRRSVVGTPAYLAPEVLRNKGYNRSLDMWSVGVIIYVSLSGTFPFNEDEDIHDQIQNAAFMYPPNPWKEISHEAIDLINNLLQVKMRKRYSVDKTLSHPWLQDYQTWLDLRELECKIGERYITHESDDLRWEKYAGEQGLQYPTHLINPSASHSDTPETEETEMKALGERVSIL
Lmaj promast – Leishmania major promastigote growth inhibition; Leishmania major promastigotes, resazurin fluorescence viability; inhibition, % at 10 µM; actives 9% (n = 200,000); AID 1063;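 further: promastigotes grown with compound for 44 hours at 28 °C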
ABCB1 inh – human ABCB1 inhibition, ABCG2 as counter-screen; CCRF-Adr cells, JC-1 efflux, flow cytometry; inhibition, % at 6.6 µM; actives 0.067% (n = 190,000); P08183; in the data active means inhibition above about 40%;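 further: higher value means more JC-1 retained so stronger ABCB1 efflux block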
Avidin fluor – compound fluoresces at 488/530 nm on avidin beads; compound fluorescence 488/530 nm, flow cytometry; stronger effect = higher value; fluorescence (KMESF) at 10 µM; actives 0.38% (n = 220,000); in the data active means fluorescence above about 47
GSH bead fluor – GSH bead compound fluorescence profile; fluorescence (KMESF) at 10 µM; GSH beads flow cytometry, compound fluorescence 488/530 nm; stronger effect = higher value; actives 0.25% (n = 190,000); in the data active means fluorescence above about 89;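 further: glutathione beads carrying GST-tagged Bcl family fusion proteins plus one bare bead set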
A number is an active result; 0 = inactive; - = no result given. Only a selection was taken, and hits are over-represented in it overall. Unless noted, no stated cut-off is given here; in the data, active means inhibition above about 50%; inactive means the rest.

SMILES	ABCG2 inh	PKD1 kinase inh	Lmaj promast	ABCB1 inh	Avidin fluor	GSH bead fluor
COc1cc(NS(C)(=O)=O)cc(OC)c1OC	0	0	0	0	0	0
O=C(O)CCc1ccc(-c2ccc(Cl)cc2)o1	0	0	0	0	0	0
Cc1ccc(-n2c(C)cc(C(=O)CN3CCCCC3)c2C)cc1	0	0	86.0	0	0	0
c1ccc(COc2cccc(CNCc3cccs3)c2)cc1	0	0	98	0	0	0
C=CCn1c(-c2ccoc2)n[nH]c1=S	0	0	0	0	0	0
COc1ccc(Cl)cc1C(=O)N(Cc1nc(-c2cccc(C)c2)no1)C(C)C	0	0	85.1	0	0	0
CCc1ccc(-c2cc(C(=O)N3N=C(C(F)F)CC3(O)C(F)F)c3ccccc3n2)cc1 (centres undefined)	0	0	71	0	0	0
O=c1c2cc(NC(=S)NC3CC3)ccc2nc2n1CCCCC2	0	0	0	0	0	0
CCCC(C)NC(=O)c1cc(C(=O)OC)cc([N+](=O)[O-])c1 (centres undefined)	0	0	0	0	0	0
COc1ccccc1NC(=O)Cn1c(CCC(=O)O)ccc1-c1ccccc1	0	0	0	0	0	0
Cc1onc(-c2ccccc2Cl)c1C(=O)N(C)C1CCCCC1	0	0	78	0	0	0
NCCNc1ccc([N+](=O)[O-])c(NC2CC2)c1	0	0	0	0	0	0
COc1ccc(C(=O)/C=C/c2ccc(OC3CSC3)cc2)cc1OC	0	0	0	0	0	0
O=C(/C=C/c1cn(CC(O)CN2CCCCC2)c2ccccc12)c1ccccc1 (centres undefined)	-	-	-	-	0	-
Cc1ccc2sc(N(CCCN(C)C)C(=O)c3ccc(Br)s3)nc2c1C	0	0	95	0	0	0
NC(=O)CC(NC(=S)NCc1ccccc1)C(=O)O (centres undefined)	0	0	0	0	0	0
FC(F)(F)c1cccc(NC(=S)NCC(c2cccnc2)N2CCOCC2)c1 (centres undefined)	0	0	61.1	0	0	0
Fc1ccc(NC(=S)NC2CC3CCC(C2)N3Cc2ccco2)cc1 (centres undefined)	0	0	81.6	0	0	0
COc1ccccc1NC(=O)COc1ccc(Br)cc1CNC1CCCC1	0	0	94	0	0	0
Cc1ccc(C)c(NC(=O)C2(C)CC3c4ccccc4C2c2ccccc23)c1 (centres undefined)	0	0	0	0	0	0
CCOC(=O)c1cccc(-n2c(C)cc(C=O)c2C)c1	0	0	0	0	0	0
CC(C)COCc1ccc(O)c2ncccc12	0	0	100	0	0	0
COc1ccc(CCNC(=O)c2ccc(CNS(=O)(=O)c3ccccc3)cc2)cc1OC	0	0	70	0	0	0
COc1cccc(C2C=C(Nc3ccccc3)C(=O)N2c2ccccc2)c1 (centres undefined)	0	0	66.2	0	0	0
CC(=O)Oc1ccc(N(C(C)=O)S(=O)(=O)c2cccs2)c2ccccc12	0	0	99.7	0	0	0
SMILES	ABCG2 inh	PKD1 kinase inh	Lmaj promast	ABCB1 inh	Avidin fluor	GSH bead fluor
CC(C)(O)CCCC(C)(O)c1ccc(C(=O)O)cc1O (centres undefined)	-	-	-	-	0	-
N#Cc1c(-c2ccccc2F)cc(-c2cccnc2)nc1N	0	0	71	0	0	0
Clc1ccc(Oc2nc3c(Cl)cccc3s2)cc1Cl	-	-	-	-	0	-
CCCSc1cc(N2CCOCC2)nc(-c2ccccc2Cl)n1	0	0	0	0	0	0
COc1ccccc1NC(=O)c1cc(Sc2nncn2C)nc2ccccc12	0	0	0	0	0	0
Cc1ccc(NC(=O)CN2c3cccc4cccc(c34)S2(=O)=O)cc1S(=O)(=O)N1CCOCC1	0	0	96	0	0	0
COc1ccccc1NC(=O)Nc1cccnc1	0	0	0	0	0	0
O=C(N/N=C/c1ccccn1)c1cccc([N+](=O)[O-])c1	0	0	77	0	0	0
CN(C)S(=O)(=O)c1ccc(Cl)c(NC(=O)COC(=O)/C=C/c2ccco2)c1	0	0	0	0	0	0
O=C(NCC(=O)N(c1cccnc1)C(C(=O)NC1CCCC1)c1ccco1)c1cccs1 (centres undefined)	0	0	0	0	57	0
c1ccc2c(c1)[nH]c1c3ccccc3sc21	-	-	-	-	0	-
CCCSc1nc(C)c2cc(C)cc(C)c2n1	0	0	0	0	0	0
O=C(NCc1nc2ccccc2[nH]1)C1=C[C@H](C2CCCCC2)C[C@H](OCc2ccc(CO)cc2)O1	0	0	0	0	0	0
CCN(CC)c1ccc(CNCc2cccs2)cc1	0	0	0	0	0	0
Cc1cc(N/N=C/c2ccc(Cl)cc2)nc(NCc2ccccc2)n1	0	0	94.0	0	0	0
CCc1noc(C)c1C(=O)Nc1ncc(C)s1	0	0	0	0	0	0
O=C1NC(=S)SC1=C1CCCC1	0	0	0	0	0	0
Cc1cc(Cl)c(OCCCn2cncn2)c(Br)c1	0	0	0	0	0	0
CCOc1ccc(NC(=O)CC2C(=O)N(c3ccccc3)C(=S)N2Cc2ccccn2)cc1 (centres undefined)	0	0	0	0	0	0
O=C(Nc1ccc(CN2CCOCC2)cc1)c1ccc(-c2cc(Cl)ccc2Cl)o1	0	0	98.6	0	0	0
CC(=O)Nc1nc(-c2ccc([N+](=O)[O-])cc2)cs1	0	0	0	0	0	0
Nc1c(C(=O)NCCN2CCOCC2)c2nc3ccccc3nc2n1CCc1ccccc1	0	0	70	0	0	0
O=C(NCc1nnc(SCc2ccc(F)cc2)n1-c1ccc(F)cc1)C12CC3CC(CC(C3)C1)C2	0	0	0	0	0	0
Cc1ccc(Cn2nnnc2CN2CCC(c3nc4ccc(Cl)cc4[nH]3)CC2)cc1	0	0	54.7	0	0	0
O=C(Nc1ccc(F)cc1F)N1CCN(c2ncccn2)CC1	0	0	0	0	0	0
CCN(CC)S(=O)(=O)c1cc(NC(=O)C(C)OC(=O)c2[nH]c(C)c(C(C)=O)c2C)ccc1C (centres undefined)	0	0	95	0	0	0
COc1cc(CNCCCN2CCOCC2)ccc1OCC(=O)NC(C)(C)C	0	0	0	0	0	0
CCOC(=O)c1c(C)oc2c1c1c(c3ccccc32)OCN(Cc2cccnc2)C1	0	0	0	0	0	0
CC(=O)Nc1ccc(N2CCN(C(=O)c3cccs3)CC2)cc1	0	0	0	0	99	0
COc1cc(C(=O)NCc2nnc(SCC(=O)Nc3nc4ccccc4s3)o2)cc(OC)c1OC	0	0	71.0	0	0	0
